Measured values: ChEMBL document CHEMBL4689842, “EUbOPEN Chemogenomics Library wave 1” (2021)

Test system: HEK-293T
Experiment: Multiplex assay against HEK293T;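 for Population Tubulin-Different-Phenotype (%): share of the cells with healthy nuclei that show this phenotype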
Format: toxicity, cell-based
Conditions: human
Outline: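 Phenotypes for tubulin, mitochondrial mass and membrane permeability are expressed as per cents of healthy-nucleus cells. Cells were stained live at seeding with Hoechst33342, BioTracker Green Microtubule Cytoskeleton Dye, MitoTracker Red and Annexin V Alexa Fluor 680, then imaged after compound addition on a CQ1 microscope at 37°C and 5% CO2. Machine-learning gating in CellPathfinder separated Hoechst high-intensity objects from normal cells, divided normal cells by nuclear state (healthy, pyknosed, fragmented) and divided pyknosed cells into mitotic or apoptotic.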

[1] = 12 h, 1 µM, compound concentration 1 uM, replicate 1
[2] = 12 h, 1 µM, compound concentration 1 uM, replicate 2
[3] = 12 h, 10 µM, compound concentration 10 uM, replicate 1
[4] = 12 h, 10 µM, compound concentration 10 uM, replicate 2
[5] = 24 h, 1 µM, compound concentration 1 uM, replicate 1
[6] = 24 h, 1 µM, compound concentration 1 uM, replicate 2
[7] = 24 h, 10 µM, compound concentration 10 uM, replicate 1
[8] = 24 h, 10 µM, compound concentration 10 uM, replicate 2
[9] = 48 h, 1 µM, compound concentration 1 uM, replicate 1
[10] = 48 h, 1 µM, compound concentration 1 uM, replicate 2
[11] = 48 h, 10 µM, compound concentration 10 uM, replicate 1
[12] = 48 h, 10 µM, compound concentration 10 uM, replicate 2

With `CCOc1cc2ncc(C#N)c(Nc3ccc(OCc4ccccn4)c(Cl)c3)c2cc1NC(=O)/C=C/CN(C)C` [NERATINIB] the “Population Apoptotic (%)” value [1] was 50%, the “Population Fragmented Nuclei (%)” value [1] was 20% and the “Population Healthy Nuclei (%)” value [1] was 24%. For the same compound, the “Population Hoechst High Intensity Objects (%)” value [1] was 20%, the “Population Membrane Permeable-Phenotype (%)” value [1] was 0% and the “Population Mitochondria Different-Phenotype (%)” value [1] was 85%. For the same compound, the “Population Mitotic Cells (%)” value [1] was 50%, the “Population Normal (%)” value [1] was 79% and the “Population Pyknosed Nuclei (%)” value [1] was 55%. The “Population Tubulin-Different-Phenotype (%)” value [1] was 55%, the “Total Cell Count” value [1] was 254 and the “Population Apoptotic (%)” value [2] was 21%. The “Population Fragmented Nuclei (%)” value [2] was 25%, the “Population Healthy Nuclei (%)” value [2] was 46% and the “Population Hoechst High Intensity Objects (%)” value [2] was 19%. For the same compound, the “Population Membrane Permeable-Phenotype (%)” value [2] was 3%, the “Population Mitochondria Different-Phenotype (%)” value [2] was 15% and the “Population Mitotic Cells (%)” value [2] was 78%. For the same compound, the “Population Normal (%)” value [2] was 80%, the “Population Pyknosed Nuclei (%)” value [2] was 27% and the “Population Tubulin-Different-Phenotype (%)” value [2] was 15%. For the same compound, the “Total Cell Count” value [2] was 471, the “Population Apoptotic (%)” value [3] was 43% and the “Population Fragmented Nuclei (%)” value [3] was 25%. The “Population Healthy Nuclei (%)” value [3] was 52%, the “Population Hoechst High Intensity Objects (%)” value [3] was 29% and the “Population Mitochondria Different-Phenotype (%)” value [3] was 22%. The “Population Mitotic Cells (%)” value [3] was 56%, the “Population Normal (%)” value [3] was 70% and the “Population Pyknosed Nuclei (%)” value [3] was 21%. For the same compound, the “Population Tubulin-Different-Phenotype (%)” value [3] was 23%, the “Total Cell Count” value [3] was 1420 and the “Population Apoptotic (%)” value [4] was 33%. The “Population Fragmented Nuclei (%)” value [4] was 30%, the “Population Healthy Nuclei (%)” value [4] was 50% and the “Population Hoechst High Intensity Objects (%)” value [4] was 27%. The “Population Membrane Permeable-Phenotype (%)” value [4] was 3%, the “Population Mitochondria Different-Phenotype (%)” value [4] was 11% and the “Population Mitotic Cells (%)” value [4] was 66%. For the same compound, the “Population Normal (%)” value [4] was 72%, the “Population Pyknosed Nuclei (%)” value [4] was 18% and the “Population Tubulin-Different-Phenotype (%)” value [4] was 15%. For the same compound, the “Total Cell Count” value [4] was 844, the “Population Apoptotic (%)” value [5] was 55% and the “Population Fragmented Nuclei (%)” value [5] was 19%. The “Population Healthy Nuclei (%)” value [5] was 20%, the “Population Hoechst High Intensity Objects (%)” value [5] was 20% and the “Population Membrane Permeable-Phenotype (%)” value [5] was 2%. The “Population Mitochondria Different-Phenotype (%)” value [5] was 80%, the “Population Mitotic Cells (%)” value [5] was 44% and the “Population Normal (%)” value [5] was 79%. For the same compound, the “Population Pyknosed Nuclei (%)” value [5] was 59%, the “Population Tubulin-Different-Phenotype (%)” value [5] was 61% and the “Total Cell Count” value [5] was 262. For the same compound, the “Population Apoptotic (%)” value [6] was 20%, the “Population Fragmented Nuclei (%)” value [6] was 26% and the “Population Healthy Nuclei (%)” value [6] was 50%. The “Population Hoechst High Intensity Objects (%)” value [6] was 16%, the “Population Mitochondria Different-Phenotype (%)” value [6] was 24% and the “Population Mitotic Cells (%)” value [6] was 80%. The “Population Normal (%)” value [6] was 83%, the “Population Pyknosed Nuclei (%)” value [6] was 22% and the “Population Tubulin-Different-Phenotype (%)” value [6] was 24%. For the same compound, the “Total Cell Count” value [6] was 531, the “Population Apoptotic (%)” value [7] was 50% and the “Population Fragmented Nuclei (%)” value [7] was 25%. The “Population Healthy Nuclei (%)” value [7] was 50%, the “Population Hoechst High Intensity Objects (%)” value [7] was 30% and the “Population Membrane Permeable-Phenotype (%)” value [7] was 1%. For the same compound, the “Population Mitochondria Different-Phenotype (%)” value [7] was 19%, the “Population Mitotic Cells (%)” value [7] was 49% and the “Population Normal (%)” value [7] was 69%. The “Population Pyknosed Nuclei (%)” value [7] was 23%, the “Population Tubulin-Different-Phenotype (%)” value [7] was 19% and the “Total Cell Count” value [7] was 1427. For the same compound, the “Population Apoptotic (%)” value [8] was 42%, the “Population Fragmented Nuclei (%)” value [8] was 31% and the “Population Healthy Nuclei (%)” value [8] was 49%. For the same compound, the “Population Hoechst High Intensity Objects (%)” value [8] was 25%, the “Population Membrane Permeable-Phenotype (%)” value [8] was 0% and the “Population Mitochondria Different-Phenotype (%)” value [8] was 12%. For the same compound, the “Population Mitotic Cells (%)” value [8] was 57%, the “Population Normal (%)” value [8] was 74% and the “Population Pyknosed Nuclei (%)” value [8] was 18%. The “Population Tubulin-Different-Phenotype (%)” value [8] was 14%, the “Total Cell Count” value [8] was 857 and the “Population Apoptotic (%)” value [9] was 62%. The “Population Fragmented Nuclei (%)” value [9] was 23%, the “Population Healthy Nuclei (%)” value [9] was 17% and the “Population Hoechst High Intensity Objects (%)” value [9] was 23%. The “Population Membrane Permeable-Phenotype (%)” value [9] was 2%, the “Population Mitochondria Different-Phenotype (%)” value [9] was 56% and the “Population Mitotic Cells (%)” value [9] was 37%. For the same compound, the “Population Normal (%)” value [9] was 76%, the “Population Pyknosed Nuclei (%)” value [9] was 58% and the “Population Tubulin-Different-Phenotype (%)” value [9] was 29%. The “Total Cell Count” value [9] was 277, the “Population Apoptotic (%)” value [10] was 17% and the “Population Fragmented Nuclei (%)” value [10] was 21%. For the same compound, the “Population Healthy Nuclei (%)” value [10] was 62%, the “Population Hoechst High Intensity Objects (%)” value [10] was 15% and the “Population Mitochondria Different-Phenotype (%)” value [10] was 14%. The “Population Mitotic Cells (%)” value [10] was 82%, the “Population Normal (%)” value [10] was 84% and the “Population Pyknosed Nuclei (%)” value [10] was 16%. For the same compound, the “Population Tubulin-Different-Phenotype (%)” value [10] was 27%, the “Total Cell Count” value [10] was 609 and the “Population Apoptotic (%)” value [11] was 52%. For the same compound, the “Population Fragmented Nuclei (%)” value [11] was 29%, the “Population Healthy Nuclei (%)” value [11] was 46% and the “Population Hoechst High Intensity Objects (%)” value [11] was 32%. For the same compound, the “Population Membrane Permeable-Phenotype (%)” value [11] was 0%, the “Population Mitochondria Different-Phenotype (%)” value [11] was 15% and the “Population Mitotic Cells (%)” value [11] was 47%. The “Population Normal (%)” value [11] was 67%, the “Population Pyknosed Nuclei (%)” value [11] was 23% and the “Population Tubulin-Different-Phenotype (%)” value [11] was 16%. For the same compound, the “Total Cell Count” value [11] was 1487, the “Population Apoptotic (%)” value [12] was 42% and the “Population Fragmented Nuclei (%)” value [12] was 32%. For the same compound, the “Population Healthy Nuclei (%)” value [12] was 51%, the “Population Hoechst High Intensity Objects (%)” value [12] was 24% and the “Population Mitochondria Different-Phenotype (%)” value [12] was 16%. The “Population Mitotic Cells (%)” value [12] was 58%, the “Population Normal (%)” value [12] was 75% and the “Population Pyknosed Nuclei (%)” value [12] was 16%. The “Population Tubulin-Different-Phenotype (%)” value [12] was 21% and the “Total Cell Count” value [12] was 828.
